# Screening results: PubChem BioAssay, several laboratories
# The list is not random: actives were taken first. Their share in the collection is about 1.6%.
# p47phox inh = inhibitors of human p47phox binding; inhibition, % at 24.7 µM; AID 1274; 0.53% of 220,000 active; p47phox/p22phox peptide binding, fluorescence polarization, 2 h; P14598;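 note: 0% = p47phox with labelled peptide and 100% = labelled peptide alone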
# TbMetRS inhib = blocks T. brucei methionyl-tRNA synthetase activity; inhibition, % at 11.9 µM; AID 624268; 0.4% of 360,000 active; purified T. brucei MetRS, ATP depletion, Kinase-Glo luminescence;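 active = inhibition above a per-plate cutoff of the control wells' mean inhibition plus 3 SD, cut at about 5.5% in these data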;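 note: 0% = DMSO wells median and 100% = median of wells with control inhibitor compound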
#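 assay system = parasite MetRS enzyme | timing = 15 min preincubation, 2 h reaction, all 25 °C | evaluation = percent inhibition relative to median high and low control wells | medium = HEPES buffer containing pyrophosphatase, BSA, spermine, DTT | compound = single dose, 11.9 µM final nominal, 0.9% final DMSO | detection = Kinase-Glo luminescence, ATP depletion format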
# eIF4E 4G PPI = eIF4E/eIF4G interaction inhibition in translation initiation | TR-FRET eIF4E-eIF4GI(517-606) binding, 2 h | AID 782 | inhibition, % at 21.7 µM | 0.37% of 220,000 active;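 note: 0% = full FRET control wells and 100% = background wells lacking eIF4GI fragment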
# 14-3-3 Bad inh = disrupts binding of bovine 14-3-3 zeta to phospho-Bad peptide; TR-FRET 14-3-3zeta/Dy647-pBad peptide displacement, 1 h; P63103; AID 781; 0.71% of 220,000 active; inhibition, % at 21.7 µM;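 active = inhibition above about 70%, limit read from the data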;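 note: 0% = full 14-3-3 plus peptide FRET controls and 100% = background without 14-3-3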
# SUMO HTRF inh = SUMOylation inhibition; inhibition, % at 35 µM; 0.36% of 290,000 active; HTRF SUMOylation assay, SAE1/SAE2 + UBC9, in vitro; in the data active = inhibition above about 50%, passing the limit was not always enough
# p97 ATPase inh = blocks human p97 ATPase activity; 0.42% of 220,000 active; P55072; recombinant p97 ATPase, Kinase-Glo ATP luminescence, 3 h; inhibition, % at 8 µM; in the data active = inhibition above about 15%;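 note: 0% = DMSO vehicle and 100% = wells lacking enzyme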
# TbMetRS confirm = confirmation of Trypanosoma brucei MetRS inhibitors; shares compounds with TbMetRS inhib; T. brucei MetRS enzyme, luminescence (ATP depletion); inhibition, % at 11.9 µM; 93% of 1,400 active; AID 624412; in the data active = inhibition above about 7%
# Jurkat tox = counter-screen for T. brucei MetRS inhibitors: Jurkat cell cytotoxicity | inhibition, % at 8.3 µM | shares compounds with TbMetRS inhib | 12% of 1,400 active | Jurkat cells viability, ATP luminescence; in the data active = inhibition above about 15%;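 note: 0% = vehicle and 100% = reference inhibitor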
# Tb MetRS inh FP = orthogonal test for Trypanosoma brucei MetRS inhibitors; shares compounds with TbMetRS inhib; 44% of 1,400 active; inhibition, % at 11.9 µM; purified T. brucei MetRS, fluorescence polarization; in the data active = inhibition above about 17%;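 note: 0% = vehicle wells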
# Numbers without * were called inactive; · = no result given.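 Rule for the calls, unless noted: active = inhibition above about 30% (limit read from the data); inactive = the rest.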
SMILES,p47phox inh,TbMetRS inhib,eIF4E 4G PPI,14-3-3 Bad inh,SUMO HTRF inh,p97 ATPase inh,TbMetRS confirm,Jurkat tox,Tb MetRS inh FP
CN(C)S(=O)(=O)c1cccc(NC(=O)c2ccc(-n3cncn3)c([N+](=O)[O-])c2)c1,·,43.2*,·,·,·,·,78.3*,4.9,49.8*
Cc1ccc(NC(=O)CN(C)C(=O)CCOc2cccc(C)c2)cc1,-22.7,6.0*,-4.3,-4.5,0.0,-4.0,11.4*,3.0,2.7
CCN(CC)CC(=O)Nc1cccc2c1C(=O)c1ccccc1C2=O,-3.1,0.8,1.8,0.3,9.7,2.8,·,·,·
O=C(CSc1nc2ccc(Cl)cc2[nH]1)NCCc1ccc(Cl)cc1,-7.1,62.5*,-4.3,3.2,1.8,-1.0,72.1*,5.1,41.0*
O=C(CSc1nnc(-c2ccco2)o1)N1CCCCC1,·,-0.9,·,·,-4.6,·,·,·,·
COc1ccc(NC(=O)Nc2nnc(-c3ccccc3SCc3ccccc3)s2)cc1,-13.1,-1.3,-14.0,-1.1,10.9,5.5,·,·,·
COc1ccc(OCC(O)Cn2cnc(-c3ccc(Br)cc3)c2)cc1 (centres undefined),-2.2,13.8*,2.7,3.5,-1.6,-2.5,22.4*,0.5,7.9
COc1ccc(NS(=O)(=O)c2cc(NC(=O)CCc3ccccc3)ccc2N2CCOCC2)cc1,·,0.1,·,·,·,·,·,·,·
O=C(Nc1nc2c(s1)CCCC2)C1CCCN1C(=O)c1cccs1 (centres undefined),-9.6,5.9*,-9.5,1.0,-5.0,-4.3,2.7,-6.6,5.5
O=C(NCc1ccco1)/C(=C/c1cccc(C(F)(F)F)c1)c1nc2ccccc2[nH]1,-16.1,0.8,2.9,32.7,6.7,0.9,·,·,·
COc1ccc2c(CC(=O)OCC(=O)Nc3ccc(C)cc3)coc2c1,·,9.8*,·,·,·,·,25.3*,4.0,8.5
O=C(CSc1nc2ccc(Cl)cc2[nH]1)NCCc1ccccc1,-15.7,42.5*,7.9,-15.5,-13.9,2.6,57.9*,-2.5,32.8*
Cc1ccccc1OCCCC(=O)Nc1ccc(Br)cc1,-18.2,6.4*,2.0,3.9,-13.3,-4.0,8.2*,20.0*,9.5
O=c1[nH]c(-c2ccc(F)cc2)nc2c1sc(=S)n2-c1ccccc1,-12.8,0.3,-1.3,-6.4,5.7,-3.9,·,·,·
CCOC(=O)Cn1nc(C)n(-c2ccccc2)c1=O,-0.4,-0.3,-3.8,-7.8,-21.4,0.6,·,·,·
CCc1ccc(NC(=O)Cn2ncc3c4ccccc4n(C)c3c2=O)cc1,-16.3,-0.4,3.9,19.6,48.3,-6.2,·,·,·
CCc1ccccc1OCC(=O)Nc1cccc(S(=O)(=O)NC2=NCCCCC2)c1,·,19.6*,·,·,·,·,40.5*,3.6,17.9*
CC(C)(C)NC(=O)C(c1cccc2ccccc12)n1c(=O)c(-c2cc3ccccc3[nH]2)nc2ccccc21 (centres undefined),·,-0.3,·,·,·,·,·,·,·
COc1ccccc1C(=O)N/C(=C\c1ccc2c(c1)OCO2)C(=O)NCCc1nc2ccccc2[nH]1,-0.3,8.8*,0.1,-16.0,8.3,3.2,15.6*,9.8,5.1
CCN(CC)S(=O)(=O)c1cc(NC(=O)c2ccc(-n3cncn3)c([N+](=O)[O-])c2)ccc1C,·,18.2*,·,·,-14.9,·,46.9*,34.8*,38.5*
NS(=O)(=O)c1ccc(CNC(=S)Nc2ccc(Cl)c(Cl)c2)cc1,-10.3,1.9,-2.6,-10.2,-16.3,1.3,·,·,·
O=Cc1cc([N+](=O)[O-])ccc1N1CCN(Cc2ccc3c(c2)OCO3)CC1,·,8.1*,·,·,12.3,·,18.0*,1.0,8.4
COc1ccc(OC)c(C2CC(=O)N3CN(c4ccccc4)CSC3=C2C#N)c1 (centres undefined),-9.1,0.5,-2.7,6.2,10.2,-3.7,·,·,·
O=C(NCCc1ccncc1)Nc1ccc(Cl)cc1,-6.1,6.2*,0.6,0.6,19.3,-1.8,14.2*,-0.7,0.5
COc1ccc2nc(SCC(=O)NCCc3ccccc3)[nH]c2c1,-12.9,-0.1,3.3,0.4,13.2,6.2,·,·,·
SMILES,p47phox inh,TbMetRS inhib,eIF4E 4G PPI,14-3-3 Bad inh,SUMO HTRF inh,p97 ATPase inh,TbMetRS confirm,Jurkat tox,Tb MetRS inh FP
O=C(NCc1ccncc1)c1ccc2nc([C@@H]3O[C@H](CO)[C@H](O)[C@H](O)[C@H]3O)[nH]c2c1,·,0.0,·,·,·,·,·,·,·
Oc1ccc(Cl)c(CN2CCN(c3ncc(Cc4ccccc4)cn3)CC2)c1,·,-0.6,·,·,·,·,·,·,·
Cc1ccc(S(=O)(=O)N(C)C)cc1NC(=O)COC(=O)COc1ccc2c(C)cc(=O)oc2c1,·,-0.1,·,·,·,·,·,·,·
O=C(Nc1ccccc1OC(F)F)c1ccc(-n2cncn2)c([N+](=O)[O-])c1,·,18.8*,·,·,·,·,51.7*,-10.1,21.8*
COc1cccc2cc(-c3nc(-c4cccs4)cs3)c(=O)oc12,-35.1,1.5,-2.7,4.0,23.7,3.1,·,·,·
Cc1cccc(OCCCC(=O)Nc2nc3ccccc3[nH]2)c1,2.9,63.1*,-2.4,0.4,-0.9,-5.7,67.2*,5.1,46.0*
Cc1ccc(S(=O)(=O)N2[C@H](CC(=O)c3cccs3)OC[C@@H]2C)cc1,·,-0.1,·,·,·,·,·,·,·
CCc1cccc(NC(=O)Cn2cc(C=O)c3ccccc32)c1,-4.5,9.0*,2.4,-13.5,2.6,3.9,18.8*,14.3,11.8
C=CCc1cccc(CNc2cnc3ccccc3c2)c1O,·,6.0*,·,·,3.0,·,12.1*,30.6*,12.5
Cc1ccc(NS(=O)(=O)c2c(C)[nH]c(C)c2C(=O)N2CCCCC2)c(Br)c1,·,23.6*,·,·,-0.7,·,39.1*,2.0,15.2
CCOc1ccc(NC(=O)COC(=O)C2C3CC4OC(=O)C2C4C3)cc1 (centres undefined),·,-0.1,·,·,-3.0,·,·,·,·
O=C(Nc1ccc(Cl)cc1)Nc1ccc(S(=O)(=O)Nc2ncccn2)cc1,·,6.2*,1.9,2.1,15.6,2.8,8.4*,-0.8,2.0
COCCN(C(=O)c1snc(C(N)=O)c1N)C(C(=O)NC1CCCCC1)c1ccc(F)cc1 (centres undefined),·,-0.5,·,·,-8.5,·,·,·,·
COc1ccc(Br)cc1CSC(=N)N,-3.6,11.1*,-1.1,-3.9,-3.2,0.8,2.4,9.3,2.4
CC1CC(C)CN(C(C(=O)NC2CCCCC2)c2cc3ccccc3o2)C1 (centres undefined),·,-1.5,·,·,·,·,·,·,·
O=C(CN1C(=O)COc2ccc(Cl)cc21)Nc1ccccn1,·,0.1,·,·,17.7,·,·,·,·
Nc1ccccc1Nc1cc(-c2ccccc2)[nH]n1,-4.8,5.8*,-2.2,-15.2,3.8,6.6,4.7,96.2*,-4.1
CCO[C@H]1OC(C(=O)NCc2nc3ccccc3[nH]2)=C[C@@H](c2csc3ccccc23)[C@@H]1CCCO,·,7.6*,2.3,-8.9,-6.1,-1.8,38.4*,-1.3,12.6
